Experimental data as given in ChEMBL document CHEMBL4004830 (J Med Chem, 2017).

Experiments:
MDA-MB-468 = test: Growth inhibition of human MDA-MB-468 cells after 72 hrs by resazurin or MTT assay; type: functional; conditions: MDA-MB-468, 72 h
MCF7 = test: Growth inhibition of human MCF7 cells after 72 hrs by resazurin or MTT assay; type: functional; conditions: MCF7, 72 h
MV4-11 [1] = test: Induction of apoptosis in human MV4-11 cells assessed as viable cells at 10 times GI50 after 24 hrs by annexin V/propidium iodide staining based flow cytometry (reference value: 93.05%); type: functional
MV4-11 [2] = test: Cell cycle arrest in human MV4-11 cells assessed as accumulation at G2/M phase at 5 times GI50 after 24 hrs by propidium iodide staining based flow cytometry (reference value: 18.11%); type: functional
How it was run: (§1)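 MV4-11 cells were treated with increasing concentrations for 24 h. Cells were then harvested, fixed and stained with propidium iodide before flow cytometric cell cycle analysis.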

MV4-11 [3] = test: Induction of apoptosis in human MV4-11 cells assessed as necrotic cells at 10 times GI50 after 24 hrs by annexin V/propidium iodide staining based flow cytometry (reference value: 0.06%); type: functional
MV4-11 [4] = test: Cell cycle arrest in human MV4-11 cells assessed as accumulation at S phase at GI50 after 24 hrs by propidium iodide staining based flow cytometry (reference value: 21.97%); type: functional; how it was run: as §1
MV4-11 [5] = test: Cell cycle arrest in human MV4-11 cells assessed as accumulation at G1 phase at 5 times GI50 after 24 hrs by propidium iodide staining based flow cytometry (reference value: 58.99%); type: functional; how it was run: as §1
MV4-11 [6] = test: Cell cycle arrest in human MV4-11 cells assessed as accumulation at G2/M phase at GI50 after 24 hrs by propidium iodide staining based flow cytometry (reference value: 18.11%); type: functional; how it was run: as §1
MV4-11 [7] = test: Induction of apoptosis in human MV4-11 cells assessed as early apoptotic cells at 5 times GI50 after 24 hrs by annexin V/propidium iodide staining based flow cytometry (reference value: 2.01%); type: functional
MV4-11 [8] = test: Cell cycle arrest in human MV4-11 cells assessed as accumulation at sub-G1 phase at 5 times GI50 after 24 hrs by propidium iodide staining based flow cytometry (reference value: 0.91%); type: functional; how it was run: as §1
[9] = Growth inhibition of human M238 cells after 72 hrs by resazurin or MTT assay; type: functional; conditions: M238, 72 h
MV4-11 [10] = test: Induction of apoptosis in human MV4-11 cells assessed as early apoptotic cells at 10 times GI50 after 24 hrs by annexin V/propidium iodide staining based flow cytometry (reference value: 2.01%); type: functional
MV4-11 [11] = test: Growth inhibition of human MV4-11 cells after 72 hrs by resazurin assay; type: functional; conditions: MV4-11, 72 h
How it was run: (§2)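 72 h antiproliferation assay, resazurin read-out for MV4-11 and MTT read-out for MDA-MB-453; values from at least two replicates.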

MOLM-13 = test: Growth inhibition of human MOLM13 cells after 72 hrs by resazurin or MTT assay; type: functional; conditions: MOLM-13, 72 h
MV4-11 [12] = test: Cell cycle arrest in human MV4-11 cells assessed as accumulation at G2/M phase at 10 times GI50 after 24 hrs by propidium iodide staining based flow cytometry (reference value: 18.11%); type: functional; how it was run: as §1
PC-3 = test: Growth inhibition of human PC3 cells after 72 hrs by resazurin or MTT assay; type: functional; conditions: PC-3, 72 h
MV4-11 [13] = test: Induction of apoptosis in human MV4-11 cells assessed as necrotic cells at 5 times GI50 after 24 hrs by annexin V/propidium iodide staining based flow cytometry (reference value: 0.06%); type: functional
MV4-11 [14] = test: Cell cycle arrest in human MV4-11 cells assessed as accumulation at G1 phase at 10 times GI50 after 24 hrs by propidium iodide staining based flow cytometry (reference value: 58.99%); type: functional; how it was run: as §1
[15] = Growth inhibition of human M249R cells after 72 hrs by resazurin or MTT assay; type: functional; conditions: M249, 72 h
[16] = Growth inhibition of human M249 cells after 72 hrs by resazurin or MTT assay; type: functional; conditions: M249, 72 h
MV4-11 [17] = test: Induction of apoptosis in human MV4-11 cells assessed as early apoptotic cells at GI50 after 24 hrs by annexin V/propidium iodide staining based flow cytometry (reference value: 2.01%); type: functional
A2780 = test: Growth inhibition of human A2780 cells after 72 hrs by resazurin or MTT assay; type: functional; conditions: A2780, 72 h
MV4-11 [18] = test: Cell cycle arrest in human MV4-11 cells assessed as accumulation at sub-G1 phase at 10 times GI50 after 24 hrs by propidium iodide staining based flow cytometry (reference value: 0.91%); type: functional; how it was run: as §1
MV4-11 [19] = test: Induction of apoptosis in human MV4-11 cells assessed as viable cells at GI50 after 24 hrs by annexin V/propidium iodide staining based flow cytometry (reference value: 93.05%); type: functional
NB-4 = test: Growth inhibition of human NB4 cells after 72 hrs by resazurin or MTT assay; type: functional; conditions: NB-4, 72 h
MDA-MB-453 = test: Growth inhibition of human MDA-MB-453 cells after 72 hrs by MTT assay; type: functional; conditions: MDA-MB-453, 72 h; how it was run: as §2
MV4-11 [20] = test: Cell cycle arrest in human MV4-11 cells assessed as accumulation at S phase at 5 times GI50 after 24 hrs by propidium iodide staining based flow cytometry (reference value: 21.97%); type: functional; how it was run: as §1
MV4-11 [21] = test: Induction of apoptosis in human MV4-11 cells assessed as viable cells at 5 times GI50 after 24 hrs by annexin V/propidium iodide staining based flow cytometry (reference value: 93.05%); type: functional
MV4-11 [22] = test: Induction of apoptosis in human MV4-11 cells assessed as late apoptotic cells at 5 times GI50 after 24 hrs by annexin V/propidium iodide staining based flow cytometry (reference value: 4.87%); type: functional
[23] = Growth inhibition of nontransformed human BPH1 cells after 72 hrs by resazurin or MTT assay; type: cell-based; conditions: BPH-1 cells (nontransformed)
MV4-11 [24] = test: Induction of apoptosis in human MV4-11 cells assessed as late apoptotic cells at GI50 after 24 hrs by annexin V/propidium iodide staining based flow cytometry (reference value: 4.87%); type: functional
DU-145 = test: Growth inhibition of human DU145 cells after 72 hrs by resazurin or MTT assay; type: functional; conditions: DU-145, 72 h
MV4-11 [25] = test: Cell cycle arrest in human MV4-11 cells assessed as accumulation at G1 phase at GI50 after 24 hrs by propidium iodide staining based flow cytometry (reference value: 58.99%); type: functional; how it was run: as §1
[26] = Growth inhibition of human M229 cells after 72 hrs by resazurin or MTT assay; type: functional; conditions: M229, 72 h
LNCaP C4-2B = test: Growth inhibition of human C4-2B cells after 72 hrs by resazurin or MTT assay; type: functional
MV4-11 [27] = test: Cell cycle arrest in human MV4-11 cells assessed as accumulation at sub-G1 phase at GI50 after 24 hrs by propidium iodide staining based flow cytometry (reference value: 0.91%); type: functional; how it was run: as §1
MV4-11 [28] = test: Cell cycle arrest in human MV4-11 cells assessed as accumulation at S phase at 10 times GI50 after 24 hrs by propidium iodide staining based flow cytometry (reference value: 21.97%); type: functional; how it was run: as §1
[29] = Growth inhibition of human MRC5 cells after 72 hrs by resazurin or MTT assay; type: cell-based
MV4-11 [30] = test: Induction of apoptosis in human MV4-11 cells assessed as late apoptotic cells at 10 times GI50 after 24 hrs by annexin V/propidium iodide staining based flow cytometry (reference value: 4.87%); type: functional

| SMILES | GI50 (MDA-MB-468) | GI50 (MCF7) | Activity (MV4-11 [1]) | Activity (MV4-11 [2]) | Activity (MV4-11 [3]) | Activity (MV4-11 [4]) | Activity (MV4-11 [5]) | Activity (MV4-11 [6]) | Activity (MV4-11 [7]) | Activity (MV4-11 [8]) | GI50 [9] | Activity (MV4-11 [10]) | GI50 (MV4-11 [11]) | GI50 (MOLM-13) | Activity (MV4-11 [12]) | GI50 (PC-3) | Activity (MV4-11 [13]) | Activity (MV4-11 [14]) | GI50 [15] | GI50 [16] | also measured |
| --- | --- | --- | --- | --- | --- | --- | --- | --- | --- | --- | --- | --- | --- | --- | --- | --- | --- | --- | --- | --- | --- |
| CC(=O)c1c(C)c2cnc(Nc3ccc(N4CCNCC4)cn3)nc2n(C2CCCC2)c1=O [PALBOCICLIB] | 5.96 µM | 557 nM | 89.91% | 4.13% | 0.12% | 12.18% | 88.99% | 11.49% | 2.14% | 1.81% | 1970 nM | 2.31% | 50 nM | 62 nM | 4.12% | 71 nM | 0.21% | 89.5% | 2960 nM | 1990 nM | Activity (MV4-11 [17]): 2.54%; GI50 (A2780): 32 nM; Activity (MV4-11 [18]): 1.72%; Activity (MV4-11 [19]): 90.99%; GI50 (NB-4): 66 nM; GI50 (MDA-MB-453): 326 nM; Activity (MV4-11 [20]): 5.07%; Activity (MV4-11 [21]): 90.49%; Activity (MV4-11 [22]): 7.16%; GI50 at 72 h [23]: 7.44 µM; Activity (MV4-11 [24]): 6.28%; GI50 (DU-145): 5.79 µM; Activity (MV4-11 [25]): 75.13%; GI50 [26]: 1220 nM; GI50 (LNCaP C4-2B): 4.15 µM; Activity (MV4-11 [27]): 1.32%; Activity (MV4-11 [28]): 4.67%; GI50 at 72 h [29]: > 10 µM; Activity (MV4-11 [30]): 7.65% |
| Cc1nc(NC2CCCC2)sc1-c1ccnc(Nc2ccc(N3CCOCC3)cn2)n1 | > 10 µM | 1890 nM | 89.53% | 10.91% | 0.35% | 17.77% | 71.66% | 15.3% | 2.37% | 4.09% | 2200 nM | 2.83% | 209 nM | 385 nM | 5.75% | 150 nM | 0.16% | 81.18% | 38 nM | 82 nM | Activity (MV4-11 [17]): 2.33%; GI50 (A2780): 58 nM; Activity (MV4-11 [18]): 2.6%; Activity (MV4-11 [19]): 92.71%; GI50 (NB-4): 681 nM; GI50 (MDA-MB-453): 3680 nM; Activity (MV4-11 [20]): 13.85%; Activity (MV4-11 [21]): 90.43%; Activity (MV4-11 [22]): 7.03%; GI50 at 72 h [23]: > 10 µM; Activity (MV4-11 [24]): 4.9%; GI50 (DU-145): > 10 µM; Activity (MV4-11 [25]): 63.57%; GI50 [26]: 150 nM; GI50 (LNCaP C4-2B): > 10 µM; Activity (MV4-11 [27]): 3.43%; Activity (MV4-11 [28]): 10.53%; GI50 at 72 h [29]: > 10 µM; Activity (MV4-11 [30]): 7.27% |
